Assay results pooled from the literature.
Protocols differ between the studies behind these lines.
ALK: ALK tyrosine kinase receptor (ALK, Homo sapiens, UniProt Q9UM73)
ALK L1196M: ALK tyrosine kinase receptor (ALK, Homo sapiens, UniProt Q9UM73, L1196M)

Compound | target | effect on | mode | technique | tested at | quantity | result
CNC(=O)c1ccccc1Nc1nc(Nc2ccc(CO)cc2)ncc1Cl | ALK | enzyme activity | inhibitor | radiometric | 1 µM | remaining activity | 1.07%
N#Cc1ccc(NC(=O)Nc2ccccc2)cc1 | ALK | cell-free assay | – | competition with immobilised ligand | 25 µM | remaining binding | 76%
CC#CC(=O)N1CCC[C@H]1c1nc(-c2ccc(C(=O)Nc3ccccn3)cc2)c2c(N)nccn12 | ALK L1196M | enzyme activity | inhibitor | – | 1 µM | inhibition | 11%
C#Cc1cnc(Nc2ccc(CO)cc2)nc1Nc1ccccc1C(=O)NC | ALK | enzyme activity | inhibitor | radiometric | 1 µM | remaining activity | 2.4%
C1=C/COCc2cc(ccc2OCCN2CCCC2)Nc2nccc(n2)-c2cccc(c2)COC/1 | ALK tyrosine kinase receptor (ALK, Homo sapiens, UniProt Q9UM73, C1156Y) | binding | – | – | 0.1 µM | remaining binding | 97%
COc1ccc2[nH]c3c4[nH]c5ccc(OC)cc5c4c4c(c3c2c1)C(=O)NC4=O | ALK L1196M | binding | – | – | 1 µM | remaining binding | 70%
C=CC(=O)N1CCC([C@@H]2CCNc3c(C(N)=O)c(-c4ccc(Oc5ccccc5)cc4)nn32)CC1 | ALK | cell-free assay | – | – | 1 µM | inhibition | 5%
C#Cc1cnc(Nc2ccnc(CO)c2)nc1Nc1ccccc1S(C)(=O)=NC#N (centres unmarked) | ALK | enzyme activity | inhibitor | radiometric | 1 µM | remaining activity | 27.6%
COc1ccc2oc(-c3ccc4nc(N)oc4c3)c/c(=N\c3ccccc3NC(=O)CCN)c2c1 | ALK | binding | – | – | 1 µM | remaining binding | 106%
Cc1ccc(NC(=O)c2ccnc(C(F)(F)F)c2)cc1-c1cc(OCCO)nc(N2CCOCC2)c1 | ALK | binding | – | – | 1 µM | remaining binding | 89%
CO[C@@H]1[C@H](N(C)C(=O)c2ccccc2)C[C@H]2O[C@]1(C)n1c3ccccc3c3c4c(c5c6ccccc6n2c5c31)C(=O)NC4 | ALK L1196M | enzyme activity | inhibitor | – | 1 µM | inhibition | 42%
CCCCC(=O)Nc1ccc(-c2ccc3ncn(CCC)c(=O)c3c2)cn1 | ALK L1196M | binding | – | competition with immobilised ligand | 0.5 µM | remaining binding | 100%
C#Cc1cnc(Nc2ccc(CO)nc2)nc1Nc1ccccc1S(C)(=O)=NC#N (centres unmarked) | ALK | enzyme activity | inhibitor | radiometric | 1 µM | remaining activity | 18.9%
CN1CCN(C(=O)c2ccc(NC(=O)Nc3ccc(N(C)c4ccnc(Nc5ccc(CS(C)(=O)=O)cc5)n4)cc3)cc2)CC1 | ALK L1196M | binding | – | – | 1 µM | remaining binding | 83%
